Laboratory results: article PMC2193282 (The Journal of Experimental Medicine, 2000)

Tested on: epidermal Langerhans cells
Experiment: Langerhans cell migration assay
Format: in vivo, BALB/c mice
Details: 24 h after topical application of 0.5% DNFB on ear (Fig. 5 A)
Summary of the method: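 Ears were harvested 24 h later. Epidermal sheets were separated (0.5 M ammonium thiocyanate, 20 min, 37°C), acetone-fixed and stained with FITC anti-IA mAb 2G9. IA+ cells were counted at ×400 in 10 fields/sample; 5–15 mice/group.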

O=[N+]([O-])c1ccc(F)c([N+](=O)[O-])c1 [DNFB, dinitrofluorobenzene]
reduction of epidermal Langerhans cell density: ~35%
